Laboratory results published in ChEMBL document CHEMBL1800016, “Novel thiazolidinedione derivatives with anti-obesity effects: dual action as PTP1B inhibitors and PPAR-γ activators” (Bioorg Med Chem Lett, 2010).
Active and inactive are the calls of the source. The rule behind the calls is not given here.

Columns and labels:
[1] = biological target: T1, Tyrosine-protein phosphatase non-receptor type 1 (Homo sapiens, UniProt P18031); experiment: Inhibition of PTP1B expressed in Escherichia coli assessed as p-nitrophenol release from pNPP substrate preincubated for 10 mins
T1 sequence (P18031 whole entry): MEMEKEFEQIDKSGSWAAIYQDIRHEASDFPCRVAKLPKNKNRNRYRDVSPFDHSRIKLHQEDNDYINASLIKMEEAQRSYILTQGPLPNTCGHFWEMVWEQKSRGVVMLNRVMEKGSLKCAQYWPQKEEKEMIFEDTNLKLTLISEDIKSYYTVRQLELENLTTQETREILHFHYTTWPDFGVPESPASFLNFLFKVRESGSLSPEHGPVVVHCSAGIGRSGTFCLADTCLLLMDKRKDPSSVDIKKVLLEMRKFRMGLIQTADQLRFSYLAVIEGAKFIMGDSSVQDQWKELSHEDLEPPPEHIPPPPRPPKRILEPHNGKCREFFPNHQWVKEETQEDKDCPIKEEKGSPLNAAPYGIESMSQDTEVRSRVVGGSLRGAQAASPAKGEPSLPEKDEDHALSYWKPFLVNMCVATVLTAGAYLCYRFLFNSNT
Summary of the method: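 IC50 values against the PTP panel, with enzymes prepared as described in the supplementary material. Values are means ± SD of two or more experiments.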

[2] = biological target: T2, Peroxisome proliferator-activated receptor gamma (Homo sapiens) (UniProt P37231); experiment: Agonist activity at PPARgamma expressed in HepG2 cells co-expressing PPRE assessed as concentration required for maximal activation after 24 hrs by luciferase reporter gene assay; assay type: functional, cell-based
T2 sequence (whole entry): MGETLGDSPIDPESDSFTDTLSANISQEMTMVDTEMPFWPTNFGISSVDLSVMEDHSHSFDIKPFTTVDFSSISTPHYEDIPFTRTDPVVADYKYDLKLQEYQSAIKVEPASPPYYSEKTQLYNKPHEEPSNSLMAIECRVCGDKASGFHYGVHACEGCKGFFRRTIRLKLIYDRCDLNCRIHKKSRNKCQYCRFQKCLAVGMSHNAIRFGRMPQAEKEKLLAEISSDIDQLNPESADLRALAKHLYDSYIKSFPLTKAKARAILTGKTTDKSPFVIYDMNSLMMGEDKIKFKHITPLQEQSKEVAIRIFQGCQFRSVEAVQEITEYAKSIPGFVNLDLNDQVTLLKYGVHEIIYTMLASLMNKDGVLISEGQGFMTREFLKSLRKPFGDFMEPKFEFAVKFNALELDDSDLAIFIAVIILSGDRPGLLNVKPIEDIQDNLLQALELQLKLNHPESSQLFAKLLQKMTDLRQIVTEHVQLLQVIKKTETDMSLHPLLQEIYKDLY

[3] = biological target: T3, Peroxisome proliferator-activated receptor gamma (Homo sapiens, UniProt P37231); experiment: Agonist activity at PPARgamma expressed in HepG2 cells co-expressing PPRE assessed as transcriptional activation after 24 hrs by luciferase reporter gene assay; assay type: functional, cell-based
T3 sequence (P37231 whole entry): T2 sequence (whole entry)
Summary of the method: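 HepG2 cells were transfected with a PPRE-driven luciferase reporter plus CMV-βGal. The basic luciferase reporter without a PPRE site served as the negative control. Compounds were added 6 h after transfection. Cells were lysed 24 h later. Luciferase activity was read on a luminometer and normalized to β-galactosidase for transfection efficiency. Two independent experiments; error as SEM.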

[4] = tested on: Mus musculus; experiment: Antiobesity activity in high fat diet-fed diabetic C57BL/6J Jms Slc mouse model assessed as reduction in body weight at 2.6 mg/day administered with food for 4 weeks; assay type: functional
Summary of the method: (§1)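 DIO male C57BL/6J Jms Slc mice were fed a 45%-fat HFD for 8 wk, then HFD with 0.1% w/w compound in feed (about 2.6 mg/day/mouse) for 4 wk. A 10%-fat LFD lean group ran throughout. Measures were weight gain, feed efficiency (weight gain/kcal ×100), and epididymal and retroperitoneal fat pad weights. n = 8/group; mean ± SEM; one-way ANOVA.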

[5] = tested on: Mus musculus; experiment: Antiobesity activity in high fat diet-fed diabetic C57BL/6J Jms Slc mouse model assessed as weight gain/kcal at 2.6 mg/day administered with food for 4 weeks; assay type: functional; summary of the method: as §1
[6] = tested on: Mus musculus; experiment: Antiobesity activity in high fat diet-fed diabetic C57BL/6J Jms Slc mouse model assessed as decrease in epididymal fat at 2.6 mg/day administered with food for 4 weeks; assay type: functional; summary of the method: as §1
[7] = tested on: Mus musculus; experiment: Antiobesity activity in high fat diet-fed diabetic C57BL/6J Jms Slc mouse model assessed as decrease in retroperitoneal fat at 2.6 mg/day administered with food for 4 weeks; assay type: functional; summary of the method: as §1
[8] = tested on: Mus musculus; experiment: Antiobesity activity in high fat diet-fed diabetic C57BL/6J Jms Slc mouse model assessed as decrease in total cholesterol level in serum at 2.6 mg/day administered with food for 4 weeks; assay type: functional
Summary of the method: (§2)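 DIO mice were fed HFD for 8 wk, then HFD containing 0.1% w/w compound (about 2.6 mg/day/mouse) for 4 wk. At the end of feeding, mice were deprived of food overnight. Serum total cholesterol, triglyceride and NEFA were then measured. Values are mean ± SEM.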

[9] = tested on: Mus musculus; experiment: Antiobesity activity in high fat diet-fed diabetic C57BL/6J Jms Slc mouse model assessed as decrease in serum triglyceride level at 2.6 mg/day administered with food for 4 weeks; assay type: functional; summary of the method: as §2
[10] = tested on: Mus musculus; experiment: Antiobesity activity in high fat diet-fed diabetic C57BL/6J Jms Slc mouse model assessed as decrease in non-esterified free fatty acid level in serum at 2.6 mg/day administered with food for 4 weeks; assay type: functional; summary of the method: as §2
[11] = tested on: Mus musculus; experiment: Antidiabetic activity in high fat diet-fed diabetic C57BL/6J Jms Slc mouse model assessed as normalization of blood glucose level at 2.6 mg/day administered with food for 4 weeks measured 60 mins after last dose by glucose tolerance test; assay type: functional, organism-based
Summary of the method: (§3)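 Mice were male C57BL/6J Jms Slc, 5 wk old after 1 wk acclimatization. They were fed a 45%-fat HFD for 8 wk, then HFD with compound mixed in (1.0 g/kg diet, about 2.6 mg/day/mouse, 78 mg/day/kg) for 4 wk. Each mouse was fasted 6 h from the start of the light cycle and fasting glucose was measured. Glucose 1.0 g/kg was then given i.p., with readings at 60 and 90 min.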

[12] = tested on: Mus musculus; experiment: Antidiabetic activity in high fat diet-fed diabetic C57BL/6J Jms Slc mouse model assessed as normalization of blood glucose level at 2.6 mg/day administered with food for 4 weeks measured 90 mins after last dose by glucose tolerance test; assay type: functional, organism-based; summary of the method: as §3
[13] = biological target: T4, Tyrosine-protein phosphatase non-receptor type 1 (Homo sapiens) (UniProt P18031); experiment: Competitive inhibition of PTP1B expressed in Escherichia coli
T4 sequence (whole entry): T1 sequence (P18031 whole entry)

[14] = tested on: Mus musculus; experiment: Toxicity in high fat diet-fed diabetic C57BL/6J Jms Slc mouse model assessed as dark-brownish spots in liver at 4.8 mg/day administered with food for 4 weeks; conditions: in vivo, po, 672 h

Q: How did the IC50 [1] turn out when `Cc1ccc(S(=O)(=O)Oc2ccc(/C=C3\SC(=O)NC3=O)c(OCc3ccc(NC(=O)c4cccc(C(F)(F)F)c4)cc3)c2)cc1` was run?
A: The IC50 was 11 µM.

Q: Which IC50 [1] does the source give for `O=C1NC(=O)/C(=C/c2ccc(OCc3ccc(S(=O)(=O)N4CCOCC4)cc3)cc2OCc2ccc(C(F)(F)F)cc2)S1` here?
A: The IC50 was 19 µM.

Q: For `O=C1NC(=O)/C(=C/c2ccc(OCc3cccnc3)cc2OCc2ccc(C(F)(F)F)cc2)S1`, which IC50 [1] is on record?
A: The IC50 was 12 µM.

Q: Which IC50 [1] does the source give for `O=C1NC(=O)/C(=C/c2ccc(OCc3ccccc3)cc2OCc2ccc(C(F)(F)F)cc2)S1` here?
A: Its IC50 is 4 µM.

Q: How did the IC50 [1] turn out when `O=C1NC(=O)/C(=C/c2ccc(OCc3ccc(C(F)(F)F)cc3)cc2OCc2ccc(C(F)(F)F)cc2)S1` was run?
A: The IC50 was 9 µM.

Q: How did the IC50 [1] turn out when `O=C1NC(=O)/C(=C/c2ccc(OCc3ccccc3)cc2OCc2ccccc2)S1` was run?
A: Its IC50 is 10 µM.

Q: Which results are given for `O=C1NC(=O)/C(=C/c2cc(Br)ccc2OCc2cc(C(F)(F)F)cc(C(F)(F)F)c2)S1`?
A: Activity [2]: 4 µM; EC50 [3]: 0.87 µM; Activity [4]: 2.16 g; feed efficiency [5]: 0.68 g/100 kcal; Activity [6]: 1.27 g; Activity [7]: 0.42 g; Activity [8]: 125 mg/dL; Activity [9]: 78 mg/dL; Activity [10]: 0.22 mM; Activity [11]: Active; Activity [12]: Active; inhibition [13]: Active; Activity [14]: Toxic

Q: With `O=C1NC(=O)/C(=C/c2ccc(OCc3ccc(NC(=O)c4cccc(C(F)(F)F)c4)cc3)cc2OCc2ccc(C(F)(F)F)cc2)S1` as the molecule, how does the IC50 [1] read?
A: The IC50 was 6 µM.

Q: Which IC50 [1] does the source give for `Cc1ccc(S(=O)(=O)Oc2ccc(/C=C3\SC(=O)NC3=O)c(OCc3ccc(C(F)(F)F)cc3)c2)cc1` here?
A: Its IC50 is 2.3 µM.

Q: With `O=C1NC(=O)/C(=C/c2ccc(OS(=O)(=O)c3ccc(Br)cc3)cc2OCc2ccc(C(F)(F)F)cc2)S1` as the molecule, how does the IC50 [1] read?
A: Its IC50 is 6 µM.

Q: For `Cc1ccc(S(=O)(=O)Oc2ccc(/C=C3\SC(=O)NC3=O)c(OS(=O)(=O)c3ccc(C)cc3)c2)cc1`, which IC50 [1] is on record?
A: Its IC50 is 16 µM.

Q: With `Cc1ccc(S(=O)(=O)Oc2cc(OCc3cc(C(F)(F)F)cc(C(F)(F)F)c3)c(/C=C3\SC(=O)NC3=O)cc2Br)cc1` as the molecule, how does the IC50 [1] read?
A: The IC50 was 2 µM.

Q: With `O=C1NC(=O)/C(=C/c2ccc(OCc3ccccc3)cc2OCc2ccc(F)cc2)S1` as the molecule, how does the IC50 [1] read?
A: The IC50 was 9 µM.

Q: For `O=C1NC(=O)/C(=C/c2ccc(OCc3ccc(F)cc3)cc2OCc2ccc(C(F)(F)F)cc2)S1`, which IC50 [1] is on record?
A: The IC50 was 4 µM.

Q: With `O=C1NC(=O)/C(=C/c2ccc(OCc3ccc(F)cc3)cc2OCc2ccc(F)cc2)S1` as the molecule, how does the IC50 [1] read?
A: The IC50 was 8 µM.

Q: How did the IC50 [1] turn out when `O=C1NC(=O)/C(=C/c2ccc(OCc3ccc(F)cc3)cc2OCc2ccccc2)S1` was run?
A: Its IC50 is 9 µM.

Q: For `O=C1NC(=O)/C(=C/c2ccc(OCc3ccccn3)cc2OCc2ccc(C(F)(F)F)cc2)S1`, which IC50 [1] is on record?
A: Its IC50 is 12 µM.

Q: For `O=C(O)COc1cc(OCc2ccccc2)ccc1/C=C1\SC(=O)NC1=O`, which IC50 [1] is on record?
A: The IC50 was 136 µM.

Q: Which IC50 [1] does the source give for `O=C1NC(=O)/C(=C/c2cc(Br)c(OCc3ccc(C(F)(F)F)cc3)cc2OCc2ccc(C(F)(F)F)cc2)S1` here?
A: Its IC50 is 1.4 µM.

Q: Which IC50 [1] does the source give for `O=C1NC(=O)/C(=C/c2ccc(OS(=O)(=O)c3ccc(Br)cc3)cc2OCc2ccc(S(=O)(=O)N3CCOCC3)cc2)S1` here?
A: Its IC50 is 14 µM.

Q: How did the IC50 [1] turn out when `CC(=O)Nc1ccc(COc2cc(OS(=O)(=O)c3ccc(C)cc3)ccc2/C=C2\SC(=O)NC2=O)cc1` was run?
A: Its IC50 is 33 µM.
